The text below walks through data of ChEMBL document CHEMBL1125833, “Anxiolytic properties of certain annelated [1,2,4]triazolo[1,5-c]pyrimidin-5(6H)-ones” (J Med Chem, 1991).

SMILES strings stand for the structures.

The target in test [1] is GABA-A receptor; anion channel (Rattus norvegicus) (UniProt O09028+P15431+P18506+P18508+P19969+P20236+P23574+P23576+P28471+P28473+P30191+P62813+P63079+P63138+Q91ZM7+Q9ES14). The experiment in a line: GABA ratio measured by the IC50 in the absence of GABA compared to the IC50 in the presence of GABA in rats. The method, boiled down: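 Modified [3H]flunitrazepam binding in rat forebrain, with IC50 measured with and without GABA. Ratio = IC50 without GABA divided by IC50 with GABA.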

Test [2] concerns the target GABA-A receptor; anion channel. The experiment in a line: Displacement of [3H]flunitrazepam (FNZ) from GABA-A benzodiazepine receptor in rat forebrain.
The subject of the next test is Rattus norvegicus. Kind of test: Anxiolytic response at 10 mg/Kg measured by antagonism of pentylenetetrazole discriminative stimuli in rats. The test is classed as functional.

As to `Oc1nc2c(c3nc(-c4ccccc4F)nn13)CN(Cc1ccccn1)CC2`, the GABA ratio in test [1] is 1.65. The IC50 in test [2] turned out to be 0.64 nM. The same compound returned an inhibition in vivo at 10 mg/kg in the test on Rattus norvegicus of 50%.
